Screens from PubChem BioAssay.
Granule exo inh = blocks lytic granule exocytosis; TALL-104 LAMP-1 surface exposure, flow cytometry; cells stimulated with thapsigargin and PMA; inhibition, % at 10 µM; 0.66% of 360,000 active; AID 651702;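 active means inhibition above about 55%, limit read from the data; inconclusive means no clear call, values can overlap the other calls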
Mdm2-MdmX inh = human Mdm2/MdmX binding inhibition. SaOS-2 split-luciferase Mdm2/MdmX complementation, luminescence. inhibition, % at 8 µM. 3% of 330,000 active. AID 485346;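 active means inhibition of at least 50% at 8 µM in the primary screen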
Target sequence (O15151 whole entry, looked up): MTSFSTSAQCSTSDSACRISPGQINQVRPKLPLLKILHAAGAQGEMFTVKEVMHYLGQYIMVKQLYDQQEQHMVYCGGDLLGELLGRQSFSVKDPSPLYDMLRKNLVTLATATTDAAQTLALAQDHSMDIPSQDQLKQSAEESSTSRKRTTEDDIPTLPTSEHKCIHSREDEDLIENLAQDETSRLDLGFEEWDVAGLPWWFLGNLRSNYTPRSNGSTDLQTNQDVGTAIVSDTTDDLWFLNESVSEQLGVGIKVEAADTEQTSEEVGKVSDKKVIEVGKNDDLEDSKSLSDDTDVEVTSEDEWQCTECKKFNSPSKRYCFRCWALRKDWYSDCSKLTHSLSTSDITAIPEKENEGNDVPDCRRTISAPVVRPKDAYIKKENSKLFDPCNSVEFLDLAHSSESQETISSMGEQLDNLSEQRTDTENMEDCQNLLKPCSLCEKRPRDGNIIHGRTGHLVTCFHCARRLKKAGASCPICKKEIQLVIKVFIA
Target sequence (Q00987 whole entry, looked up): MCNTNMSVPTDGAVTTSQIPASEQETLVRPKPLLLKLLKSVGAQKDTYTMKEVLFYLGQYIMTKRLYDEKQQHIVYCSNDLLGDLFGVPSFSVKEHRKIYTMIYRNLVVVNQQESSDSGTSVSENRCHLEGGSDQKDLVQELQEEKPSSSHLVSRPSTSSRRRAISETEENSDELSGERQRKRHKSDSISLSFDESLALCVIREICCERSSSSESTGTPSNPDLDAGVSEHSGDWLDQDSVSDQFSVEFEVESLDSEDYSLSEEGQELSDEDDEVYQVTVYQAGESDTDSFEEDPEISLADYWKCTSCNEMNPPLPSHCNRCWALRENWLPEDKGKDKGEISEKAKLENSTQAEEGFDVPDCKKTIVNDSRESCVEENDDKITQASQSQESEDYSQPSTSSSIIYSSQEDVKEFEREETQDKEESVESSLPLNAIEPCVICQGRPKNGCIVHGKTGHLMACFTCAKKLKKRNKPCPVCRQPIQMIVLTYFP
UPR XBP1 act = adaptive UPR (XBP1) activation; activation, % at 20 µM; 0.33% of 330,000 active; CHO-XBP1 luciferase reporter, IRE1-XBP1 UPR activation, luminescence; percent of tunicamycin response, DMSO as zero;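 active means versus positive control, 20 µM dose yields 30% or more activation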;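 further: 100% = tunicamycin at 10 µg/mL and 0% = DMSO only wells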
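Material: CHO-XBP1 cells stably carrying IRE1-XBP1-driven luciferase reporter / Amount: 1000 cells per well / Compound: 20 µM, 1% DMSO / Times: 6 h treatment, 37 °C / Detection: luciferase luminescence / Measure: % activation of reporter signal versus tunicamycin and DMSO controls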
ABHD5-PLIN5 inh = inhibitors of human ABHD5-perilipin-5 interaction. Split G. princeps luciferase complementation, luminescence, 4 h. AID 602281. 0.78% of 360,000 active. inhibition, % at 4 µM. Q00G26+Q8WTS1;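 active means inhibition above the mean inhibition across every tested compound plus 3 SD, cut at about 22% in these data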;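 further: 0% = DMSO only wells and the 100% control is not disclosed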
UPR CHOP act = activators of apoptotic arm of unfolded protein response (CHOP); AID 449763; CHO-CHOP luciferase reporter, UPR activation, luminescence; percent of tunicamycin response over DMSO baseline; activation, % at 10 µM; 0.34% of 330,000 active;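 active means at 10 µM dose, activation of 40% or more, normalized to positive control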;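 further: 100% = tunicamycin at 10 µg/mL and 0% = DMSO alone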
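System: CHO-CHOP luciferase reporter cell line | Buffer or medium: F12 medium containing 10% fetal bovine serum | Doses: One dose, 10 µM in 0.5% DMSO | Times: 6 h compound exposure at 37 °C after overnight seeding | Signal: Luciferase luminescence | Read-out: % activation vs tunicamycin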
CHOP UPR conf = apoptotic UPR (CHOP) activation, confirmed; shares compounds with UPR CHOP act; CHO-CHOP cells, CHOP-luciferase reporter luminescence; percent of tunicamycin response, DMSO as zero; activation, % at 10 µM; 64% of 1,000 active; AID 463112; in the data active means activation above about 33%;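 further: 0% = DMSO wells and 100% = tunicamycin 10 µg/mL wells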
XBP1 UPR conf = confirmation of adaptive unfolded protein response (XBP1) activators | shares compounds with UPR XBP1 act | CHO-XBP1 IRE1-XBP1 luciferase reporter, luminescence | activation, % at 20 µM | 63% of 1,000 active;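 active means reporter signal at least 30% of the positive control's activation in two or more of four replicate wells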;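 further: plate controls were DMSO negative control for no effect and tunicamycin 10 µg/mL positive control for full effect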
Mdm2 MdmX conf = confirmation of human Mdm2/MdmX interaction inhibitors; shares compounds with Mdm2-MdmX inh; 55% of 10,000 active; inhibition, % at 8 µM; Mdm2-MdmX binding, luminescent assay; AID 489028; in the data active means inhibition above about 40%
Full FLuc ctr = full-length luciferase inhibition in Mdm2/MdmX counter-screen | shares compounds with Mdm2-MdmX inh | SaOS-2 full-length luciferase counterscreen, luminescence | inhibition, % at 8 µM | 77% of 6,200 active | AID 504607;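 active means mean inhibition at 8 µM reaching about 37%, which flags the compound as non-specific, limit read from the data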;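 further: p53-null SaOS-2 cells with luciferase driven by a doxycycline-inducible promoter; compound on cells about two nights before reading with doxycycline added after day one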
An asterisk follows results filed as active. Sampled rows, rich in hits. Any-hit rate of the full collection: about 4%.

Nc1cc2nc3ccccc3nc2cc1N was read as Granule exo inh 1, Mdm2-MdmX inh 25, UPR XBP1 act -1, ABHD5-PLIN5 inh -9 and UPR CHOP act 3.
`CSc1ncc(CN2CCCC(C(=O)c3ccccc3SC)C2)cn1` (stereo not given) gave Granule exo inh -5, Mdm2-MdmX inh 2, UPR XBP1 act -2, ABHD5-PLIN5 inh -1 and UPR CHOP act -2.
`O=C1NC(=O)N(Cc2ccccc2)C(=O)/C1=C/C=C/c1ccco1` gave Granule exo inh inconclusive, Mdm2-MdmX inh 15, UPR XBP1 act 14, ABHD5-PLIN5 inh 17 and UPR CHOP act 2.
Screening C[N+](C)(C)CC1CCCc2ccccc2C1=O (stereo not given) returned Granule exo inh -6 and ABHD5-PLIN5 inh -2.
For COc1ccc(/C=C2/C(=O)N(Cc3ccco3)C(=O)N(C(C)C)C2=O)cc1 the results were Granule exo inh -1, Mdm2-MdmX inh 18, UPR XBP1 act -2, ABHD5-PLIN5 inh 0 and UPR CHOP act -2.
For CCN1/C(=C\C=C\C2=[N+](CC)c3ccccc3C2(C)C)C(C)(C)c2ccccc21 the results were Granule exo inh 85*, Mdm2-MdmX inh 97*, UPR XBP1 act 3, ABHD5-PLIN5 inh 46*, UPR CHOP act 46*, CHOP UPR conf 24, Mdm2 MdmX conf 96* and Full FLuc ctr 7.
Screening Cc1c(C(=O)c2cccc3ccccc23)c2cccc3c2n1[C@H](CN1CCOCC1)CO3 returned Granule exo inh 15, Mdm2-MdmX inh 91*, UPR XBP1 act 29, ABHD5-PLIN5 inh 3, UPR CHOP act 58*, CHOP UPR conf 40*, Mdm2 MdmX conf 57* and Full FLuc ctr 93*.
For CC(C)c1ccc(N2C(=O)NC(=O)/C(=C\C=C\c3ccco3)C2=O)cc1 the results were Mdm2-MdmX inh 56*, UPR XBP1 act -5, UPR CHOP act 250*, CHOP UPR conf 254* and Mdm2 MdmX conf 22.
CN(C)c1ccc([N+](=O)[O-])c([N+](=O)[O-])c1 was read as Granule exo inh -6 and ABHD5-PLIN5 inh 1.
O=C1NC(=O)C2(Cc3ccccc3N3CCCC32)C(=O)N1c1ccc(Cl)cc1 (stereo not given) was read as Mdm2-MdmX inh 15, UPR XBP1 act -1 and UPR CHOP act -1.
CN1C(=O)/C(=C/c2cccn2-c2ccc3ccccc3c2)C(=O)NC1=S was read as Granule exo inh 98*, Mdm2-MdmX inh 100*, UPR XBP1 act 116*, ABHD5-PLIN5 inh 7, UPR CHOP act 145*, CHOP UPR conf 151*, XBP1 UPR conf -6 and Mdm2 MdmX conf 24.
For Cc1ccc(/C=C2\C(=O)NC(=S)N(c3ccc(F)cc3)C2=O)s1 the results were Granule exo inh 36, Mdm2-MdmX inh 80*, UPR XBP1 act -8, ABHD5-PLIN5 inh -5, UPR CHOP act 393*, CHOP UPR conf 17 and Mdm2 MdmX conf 4.
For COc1ccc2c(c1O)[C@]13CCN(C)[C@H](C2)[C@@H]1CCC(=O)C3 the results were Granule exo inh 9, Mdm2-MdmX inh 18, UPR XBP1 act 0, ABHD5-PLIN5 inh -5 and UPR CHOP act 0.
